Assay results from ChEMBL document CHEMBL2062436, “Design, synthesis, and antiviral evaluation of purine-β-lactam and purine-aminopropanol hybrids” (J Med Chem, 2012).
Active and inactive are the calls of the source. The rule behind the calls is not given here.

What was measured:
[1] = test system: Human immunodeficiency virus 1; experiment: Antiviral activity against Human immunodeficiency virus 1 3B infected in MT4 cells by fluorescence analysis; assay type: functional, organism-based
[2] = test system: Hepatitis C virus; experiment: Antiviral activity against Hepatitis C virus infected in […] cells by luciferase assay; assay type: functional, organism-based; settings: Hepacivirus hominis
[3] = test system: unidentified influenza virus; experiment: Antiviral activity against unidentified influenza virus assessed as inhibition of virus-induced cytopathic effect by cell-based assay; assay type: functional, organism-based
[4] = test system: dengue virus type 2; experiment: Antiviral activity against Dengue virus 2 assessed as inhibition of virus-induced cytopathic effect by cell-based assay; assay type: functional, organism-based
[5] = Cytotoxicity against human HeLa cells by luminescence assay; assay type: cell-based
[6] = Selectivity index, ratio of CC50 for HeLa cells to EC50 for Human respiratory syncytial virus; assay type: toxicity, cell-based; settings: read-out: Ratio CC50/EC50
Method in brief: (§1)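 Ratio of CC50 to EC50. CC50 is the 50% cytotoxic concentration. EC50 is the concentration giving 50% inhibition of the virus-reduced signal relative to the uninfected cell control.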

[7] = test system: Human orthopneumovirus; experiment: Antiviral activity against Human respiratory syncytial virus infected in HeLa cells; assay type: functional, organism-based
[8] = test system: Chikungunya virus; experiment: Antiviral activity against Chikungunya virus assessed as inhibition of virus-induced cytopathic effect by cell-based assay; assay type: functional
Method in brief: (§2)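 EC50 taken as the compound concentration giving 50% inhibition of the virus-reduced cell signal, relative to uninfected cell controls.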

[9] = test system: Coxsackievirus; experiment: Antiviral activity against Coxsackievirus assessed as inhibition of virus-induced cytopathic effect by cell-based assay; assay type: functional, organism-based; method in brief: as §2
[10] = Selectivity index, ratio of CC50 for host cell to EC50 for Chikungunya virus
Method in brief: (§3)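 SI calculated as CC50/EC50. CC50 is the 50% cytotoxic concentration in host cells. EC50 is the concentration giving 50% inhibition of the virus-reduced signal versus uninfected cell controls.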

[11] = Selectivity index, ratio of CC50 for host cell to EC50 for Coxsackievirus; method in brief: as §3
[12] = Selectivity index, ratio of CC50 for HepG2 cells to EC50 for Hepatitis B virus; assay type: toxicity, cell-based; settings: human, read-out: Ratio CC50/EC50; method in brief: as §1
[13] = test system: Hepatitis B virus; experiment: Antiviral activity against Hepatitis B virus infected in HepG2(2.2.15) by PCR analysis; assay type: functional, organism-based
[14] = Cytotoxicity against human HepG2 cells by resazurin assay; assay type: cell-based
[15] = test system: Cytomegalovirus; experiment: Antiviral activity against Cytomegalovirus infected in human Hel299 cells; assay type: functional, organism-based; settings: Human betaherpesvirus 5, HEL 299
[16] = Cytotoxicity human HEL299 cells by resazurin assay; assay type: cell-based, HEL 299
[17] = Selectivity index, ratio of CC50 for Hel299 cells to EC50 for Cytomegalovirus; assay type: toxicity, cell-based; settings: human, read-out: Ratio CC50/EC50; method in brief: as §1

Row | Structure (SMILES) | Activity [1] | Activity [2] | Activity [3] | Activity [4] | CC50 [5] [µM] | selectivity ratio [6] | EC50 [7] [µM] | EC50 [8] [µM] | EC50 [9] [µM] | Ratio CC50/EC50 [10] | Ratio CC50/EC50 [11] | selectivity ratio [12] | EC50 [13] [µM] | CC50 [14] [µM] | EC50 [15] [µM] | CC50 [16] [µM] | selectivity ratio [17]
1 | O=C1[C@H](CCn2cnc3c(OCc4ccccc4)ncnc32)[C@@H](c2ccccc2)N1Cc1ccccc1 | inactive | inactive | inactive | inactive | – | – | – | – | – | – | – | – | – | – | – | – | –
2 | CC(C)N[C@H](c1ccccc1F)[C@H](CO)CCCn1cnc2c(NCc3ccccc3)ncnc21 (relative stereo) | inactive | inactive | inactive | inactive | > 100 | > 4.25 | 23.6 | – | – | – | – | – | – | – | – | – | –
3 | O=C1[C@@H](Oc2ccccc2)[C@@H](c2ccccc2)N1CCCn1cnc2c(NCc3ccccc3)ncnc21 (relative stereo) | inactive | inactive | inactive | inactive | 46.6 | 5.79 | 8.05 | 17.1 | 3.56 | >5.75 | >28.09 | – | – | – | – | – | –
4 | O=C1[C@@H](OCc2ccccc2)[C@@H](c2ccc(Cl)cc2Cl)N1CCCn1cnc2c(NCc3ccccc3)ncnc21 (relative stereo) | inactive | inactive | inactive | inactive | 40.1 | 17.9 | 2.24 | – | – | – | – | – | – | – | – | – | –
5 | O=C1[C@@H](OCc2ccccc2)[C@@H](c2ccccc2)N1CCn1cnc2c(NCc3ccccc3)ncnc21 (relative stereo) | inactive | inactive | inactive | inactive | – | – | – | – | – | – | – | 4.52 | 11.1 | > 50 | – | – | –
6 | COc1ccccc1[C@@H]1[C@H](Oc2ccccc2)C(=O)N1CCn1cnc2c(NCc3ccccc3)ncnc21 (relative stereo) | inactive | inactive | inactive | inactive | – | – | – | 13 | – | 4.53 | – | – | – | – | – | – | –
7 | O=C1[C@@H](Oc2ccccc2)[C@@H](c2ccccc2)N1CCCn1cnc2c(OCc3ccccc3)ncnc21 (relative stereo) | inactive | inactive | inactive | inactive | – | – | – | – | 2.94 | – | >34.05 | – | – | – | 17.2 | 70.8 | 4.13
8 | OC[C@@H](Oc1ccccc1)[C@H](NCCn1cnc2c(NCc3ccccc3)ncnc21)c1ccc(Cl)cc1 (relative stereo) | inactive | inactive | inactive | inactive | 8.23 | 4.29 | 1.92 | 11.5 | – | 6.19 | – | 9.19 | 3.47 | 31.9 | – | – | –
9 | CCCN1C(=O)[C@H](CCCn2cnc3c(NCc4ccccc4)ncnc32)[C@H]1c1ccccc1 (relative stereo) | inactive | inactive | inactive | inactive | – | – | – | – | 2.77 | – | 17.11 | – | – | – | 7.16 | 30.7 | 4.29
10 | CC(C)N1C(=O)[C@H](CCCn2cnc3c(NCc4ccccc4)ncnc32)[C@H]1c1ccccc1F (relative stereo) | inactive | inactive | inactive | inactive | 75.6 | 9.71 | 7.79 | – | – | – | – | – | – | – | – | – | –
11 | CC(C)N1C(=O)[C@H](CCn2cnc3c(OCc4ccccc4)ncnc32)[C@H]1c1ccccc1 (relative stereo) | inactive | inactive | inactive | inactive | – | – | – | – | 4.17 | – | 11.55 | – | – | – | – | – | –
12 | CC(C)N1C(=O)[C@H](CCn2cnc3c(NCc4ccccc4)ncnc32)[C@H]1c1ccccc1 (relative stereo) | inactive | inactive | inactive | inactive | – | – | – | – | – | – | – | – | – | – | – | – | –
13 | CC(C)N[C@H](c1ccccc1)[C@H](CO)CCn1cnc2c(NCc3ccccc3)ncnc21 (relative stereo) | inactive | inactive | inactive | inactive | – | – | – | – | – | – | – | – | – | – | – | – | –
14 | CCCN[C@H](c1ccccc1)[C@H](CO)CCCn1cnc2c(NCc3ccccc3)ncnc21 (relative stereo) | inactive | inactive | inactive | inactive | – | – | – | – | – | – | – | – | – | – | – | – | –
15 | CO[C@@H]1C(=O)N(CCCn2cnc3c(NCc4ccccc4)ncnc32)[C@@H]1c1ccc(C(C)C)cc1 (relative stereo) | inactive | inactive | inactive | inactive | – | – | – | – | – | – | – | – | – | – | – | – | –
16 | CO[C@H](CO)[C@H](NCCCn1cnc2c(NCc3ccccc3)ncnc21)c1ccc(C(C)C)cc1 (relative stereo) | inactive | inactive | inactive | inactive | – | – | – | – | – | – | – | – | – | – | – | – | –
17 | O=C1[C@@H](Oc2ccccc2)[C@@H](c2ccc(Cl)cc2)N1CCn1cnc2c(NCc3ccccc3)ncnc21 (relative stereo) | inactive | inactive | inactive | inactive | – | – | – | – | – | – | – | – | – | – | – | – | –
18 | O=C1[C@@H](Oc2ccccc2)[C@@H](c2ccccc2)N1CCn1cnc2c(NCc3ccccc3)ncnc21 (relative stereo) | inactive | inactive | inactive | inactive | – | – | – | – | – | – | – | – | – | – | – | – | –
19 | OC[C@@H](OCc1ccccc1)[C@H](NCCCn1cnc2c(NCc3ccccc3)ncnc21)c1ccc(Cl)cc1Cl (relative stereo) | inactive | inactive | inactive | inactive | – | – | – | – | – | – | – | – | – | – | – | – | –
20 | OC[C@@H](Oc1ccccc1)[C@H](NCCCn1cnc2c(NCc3ccccc3)ncnc21)c1ccccc1 (relative stereo) | inactive | inactive | inactive | inactive | – | – | – | – | – | – | – | – | – | – | – | – | –
